Reference: ChEMBL document CHEMBL4725347, “Discovery of a Monoiodo Aza-BODIPY Near-Infrared Photosensitizer: in vitro and in vivo Evaluation for Photodynamic Therapy” (J Med Chem, 2020)

Assays:
[1] = Absorption property of the compound in chloroform assessed as hypsochromic shift by measuring maximum absorption wavelength by UV-visible spectrophotometric method; format: physicochemical
Outline: (§1)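 Electronic absorption spectra recorded by UV-visible spectrophotometry at room temperature. Solvents were chloroform, isopropanol, acetonitrile, DMF, and PBS buffer containing 1% Cremophor EL/1,2-propanediol (10:3, v:v). Chloroform data were referenced to the non-halogenated parent dye.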

[2] = Absorption property of the compound in chloroform assessed as absorption coefficient by UV-visible spectrophotometric method; format: physicochemical; outline: as §1
[3] = Emission property of the compound in chloroform assessed as maximum emission wavelength by fluorescence spectrophotometric method; format: physicochemical
Outline: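 Fluorescence spectrum recorded in chloroform by fluorescence spectrophotometer at room temperature.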

[4] = Induction of singlet oxygen generation in N,N-dimethylformamide assessed as relative rate of DPBF degradation to MB at 1 uM irradiated with 90 mW/cm2 halogen light; format: functional
Outline: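 Singlet oxygen generation measured with 1,3-diphenylisobenzofuran (DPBF) as scavenger. The decrease in DPBF absorbance at 411 nm was monitored over time during light irradiation, and the photodegradation rate was calculated.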

[5] = Dark toxicity in human HeLa cells assessed as reduction in cell viability after 3 hrs by MTT assay; format: cell-based
Outline: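 Compound was formulated with Cremophor EL/1,2-propanediol in PBS, filtered, and its concentration confirmed by UV-Vis. HeLa cells in DMEM with 10% FBS at 37 °C, 5% CO2 were seeded at 3×10^3 cells/well and adhered overnight. Cells were exposed to graded concentrations for 3 h without light, incubated 24 h, then MTT 0.5 mg/mL for 4 h; formazan dissolved in DMSO, A490 read.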

HeLa = assay: Phototoxicity against human HeLa cells assessed as reduction in cell viability preincubated for 3 hrs followed by 54 J/cm2 light irradiation and measured after 24 hrs by MTT assay; format: functional, cell-based; conditions: light or radiation study
Outline: (§2)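 PS formulated in PBS containing Cremophor EL/1,2-propanediol (10:3, v:v) after THF removal, filtered, with concentration confirmed by UV-Vis. Cells were grown in DMEM with 10% FBS and seeded at 3×10^3 per well overnight. They were incubated with PS for 3 h, irradiated at λ > 590 nm, kept 24 h at 37 °C, then given MTT (0.5 mg/mL, 4 h) with DMSO solubilization and A490 read-out.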

[6] = Dark toxicity in human MCF7 cells assessed as reduction in cell viability after 3 hrs by MTT assay; format: cell-based
MCF7 = assay: Phototoxicity against human MCF7 cells assessed as reduction in cell viability preincubated for 3 hrs followed by 54 J/cm2 light irradiation and measured after 24 hrs by MTT assay; format: functional, cell-based; conditions: MCF7, light or radiation study; outline: as §2
[7] = Dark toxicity in human SW480 cells assessed as reduction in cell viability after 3 hrs by MTT assay; format: cell-based
SW480 = assay: Phototoxicity against human SW480 cells assessed as reduction in cell viability preincubated for 3 hrs followed by 54 J/cm2 light irradiation and measured after 24 hrs by MTT assay; format: functional, cell-based; conditions: SW480, light or radiation study; outline: as §2

## Cc1ccc(C2=[N+]3C(=Nc4c(-c5ccccc5)cc(-c5ccc(C)cc5)n4[B-]3(F)F)C(c3ccccc3)=C2Br)cc1
[1]
  Activity: 658 nm
[2]
  Activity: 83600 M⁻¹ cm⁻¹
[3]
  Activity: 685 nm
[4]
  fold change (FC): 0.12
[5]
  IC50 at 3 h: > 50 µM
HeLa
  IC50: 7.2 µM
[6]
  IC50 at 3 h: > 50 µM
MCF7
  IC50: 2.6 µM
[7]
  IC50 at 3 h: > 50 µM
SW480
  IC50: > 25 µM

## COc1ccc2c(c1)CCc1c(-c3ccccc3)c3n(c1-2)[B-](F)(F)[N+]1=C(c2ccc(C)cc2)C(Br)=C(c2ccccc2)C1=N3
[1]
  Activity: 682 nm
[2]
  Activity: 104400 M⁻¹ cm⁻¹
[3]
  Activity: 709 nm
[4]
  fold change (FC): 0.14
[5]
  IC50 at 3 h: > 50 µM
HeLa
  IC50: 1.2 µM
[6]
  IC50 at 3 h: > 50 µM
MCF7
  IC50: 8.1 µM
[7]
  IC50 at 3 h: > 50 µM
SW480
  IC50: 15.6 µM

## COc1ccc(C2=[N+]3C(=Nc4c(-c5ccccc5)c5c(n4[B-]3(F)F)-c3ccc(OC)cc3CC5)C(c3ccccc3)=C2I)cc1
[1]
  Activity: 689 nm
[2]
  Activity: 101300 M⁻¹ cm⁻¹
[3]
  Activity: 725 nm
[4]
  fold change (FC): 1.2
[5]
  IC50 at 3 h: > 50 µM
HeLa
  IC50: 0.081 µM
[6]
  IC50 at 3 h: > 50 µM
MCF7
  IC50: 0.14 µM
[7]
  IC50 at 3 h: > 50 µM
SW480
  IC50: 0.12 µM

## COc1ccc2c(c1)CCc1c(-c3ccccc3)c3n(c1-2)[B-](F)(F)[N+]1=C(c2ccc(C)s2)C(Br)=C(c2ccccc2)C1=N3
[1]
  Activity: 714 nm
[2]
  Activity: 73700 M⁻¹ cm⁻¹
[3]
  Activity: 753 nm
[4]
  fold change (FC): 0.14
[5]
  IC50 at 3 h: > 50 µM
HeLa
  IC50: 22.6 µM
[6]
  IC50 at 3 h: > 50 µM
MCF7
  IC50: > 25 µM
[7]
  IC50 at 3 h: > 50 µM
SW480
  IC50: > 25 µM

## Cc1ccc(C2=[N+]3C(=Nc4c(-c5ccccc5)c(Br)c(-c5ccc(C)cc5)n4[B-]3(F)F)C(c3ccccc3)=C2Br)cc1
[1]
  Activity: 658 nm
[2]
  Activity: 79900 M⁻¹ cm⁻¹
[3]
  Activity: 685 nm
[4]
  fold change (FC): 0.22
[5]
  IC50 at 3 h: > 50 µM
HeLa
  IC50: 4.3 µM
[6]
  IC50 at 3 h: > 50 µM
MCF7
  IC50: 1.5 µM
[7]
  IC50 at 3 h: > 50 µM
SW480
  IC50: 16.1 µM

## COc1ccc2c(c1)CCc1c(-c3ccccc3)c3n(c1-2)[B-](F)(F)[N+]1=C(c2cccs2)C(I)=C(c2ccccc2)C1=N3
[1]
  Activity: 695 nm
[2]
  Activity: 81500 M⁻¹ cm⁻¹
[3]
  Activity: 740 nm
[4]
  fold change (FC): 0.37
[5]
  IC50 at 3 h: > 50 µM
HeLa
  IC50: 0.46 µM
[6]
  IC50 at 3 h: > 50 µM
MCF7
  IC50: 0.75 µM
[7]
  IC50 at 3 h: > 50 µM
SW480
  IC50: 0.83 µM

## COc1ccc2c(c1)CCc1c(-c3ccccc3)c3n(c1-2)[B-](F)(F)[N+]1=C(c2ccc(C)cc2)C(I)=C(c2ccccc2)C1=N3
[1]
  Activity: 682 nm
[2]
  Activity: 110000 M⁻¹ cm⁻¹
[3]
  Activity: 709 nm
[4]
  fold change (FC): 0.25
[5]
  IC50 at 3 h: > 50 µM
HeLa
  IC50: 0.11 µM
[6]
  IC50 at 3 h: > 50 µM
MCF7
  IC50: 0.41 µM
[7]
  IC50 at 3 h: > 50 µM
SW480
  IC50: 0.66 µM

## COc1ccc(C2=[N+]3C(=Nc4c(-c5ccccc5)c5c(n4[B-]3(F)F)-c3ccc(OC)cc3CC5)C(c3ccccc3)=C2Br)cc1
[1]
  Activity: 692 nm
[2]
  Activity: 90300 M⁻¹ cm⁻¹
[3]
  Activity: 724 nm
[4]
  fold change (FC): 0.17
[5]
  IC50 at 3 h: > 50 µM
HeLa
  IC50: 0.83 µM
[6]
  IC50 at 3 h: > 50 µM
MCF7
  IC50: 4.5 µM
[7]
  IC50 at 3 h: > 50 µM
SW480
  IC50: 1.9 µM

## Cc1ccc(C2=[N+]3C(=Nc4c(-c5ccccc5)c(I)c(-c5ccc(C)cc5)n4[B-]3(F)F)C(c3ccccc3)=C2I)cc1
[1]
  Activity: 662 nm
[2]
  Activity: 92000 M⁻¹ cm⁻¹
[3]
  Activity: 688 nm
[4]
  fold change (FC): 0.28
[5]
  IC50 at 3 h: > 50 µM
HeLa
  IC50: 13.4 µM
[6]
  IC50 at 3 h: > 50 µM
MCF7
  IC50: 5.3 µM
[7]
  IC50 at 3 h: > 50 µM
SW480
  IC50: > 25 µM
